Experiments:
[1] = test system: THP-1 cells; assay: MTT assay; type: cell-based, human; settings: 0, 0.1, 1 or 10 μM tested, 24 h
Method in brief: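 THP-1 cells were plated at 5 × 10^4 cells/well and cultured 24 h at 37 °C. Medium containing 0, 0.1, 1 or 10 μM constituent was added for a further 24 h. Viability was measured with an MTT kit per the manufacturer's protocol and used to set nontoxic working concentrations.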

[2] = biological target: T1, Aβ1–42 (Homo sapiens, UniProt P05067); assay: ThT assay of Aβ1–42 aggregation; type: biochemical; settings: for Time course of RFU (curve shape) at lower concentrations: 25 and 50 μM constituent, data not shown; for Concentration dependence of activity in ThT assay: 25, 50, 100 μM
T1 sequence (P05067 672-713): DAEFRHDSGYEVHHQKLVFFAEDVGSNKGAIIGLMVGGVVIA
Method in brief: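 Aβ1−42 was dissolved in 2 mM NaOH, lyophilized, then taken up in 20 mM phosphate buffer pH 7.4. Final concentrations were 50 μM Aβ1−42, 200 μM ThT and 100 μM constituent (25 and 50 μM for concentration dependence). Fluorescence (Ex 440/Em 484 nm) was read every 5 min for 3 h at 37 °C and blank-subtracted. Phenol red was the positive control and Aβ alone the negative. IC50 came from sigmoidal fitting. Mean ± SD, n = 3.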

[3] = test system: IL 1B mRNA in THP-1 cells; assay: RT-qPCR of IL 1B in Aβ1–42-stimulated THP-1 cells; type: cell-based, human; settings: 10 μM Aβ1–42, 24 h; ARA 0.1 μM, LPC 10 μM, LTN 0.1 μM, POA 10 μM, ZX 1 μM
[4] = biological target: T1, Aβ1–42; assay: Transmission electron microscopy of Aβ1–42 fibrils after ThT assay; type: biochemical; settings: 100 μM constituent, 50 μM Aβ1–42, 3 h incubation
Method in brief: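 After the 3 h, 37 °C ThT assay (50 μM Aβ1−42, 100 μM constituent), 10 μL was spotted on a copper grid. It was stained with 2% aqueous uranyl acetate, blotted, air-dried and imaged by TEM at 120 kV.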

[5] = biological target: T1, Aβ1–42; assay: FTIR spectroscopy of Aβ1–42 secondary structure; type: biochemical; settings: after ThT assay, mixed with Aβ1–42
Method in brief: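 Samples came from completed ThT assays (50 μM Aβ1−42 ± 100 μM constituent, 37 °C, 3 h). 15 μL was dried on a diamond ATR prism at 25 °C, repeated twice. ATR-FTIR spectra were taken over 1500–1700 cm−1 with 100 s integration. The area under the parallel β-sheet absorbance band was integrated. Mean ± SD, n = 3; Dunnett's test.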

[6] = biological target: Aβ1–42 fibrils (Homo sapiens, UniProt P05067); assay: Aβ fibril destabilization assay; type: biochemical; settings: 100 μM constituent, 50 μM Aβ1–42 fibrils, 37 °C, 5 h
Aβ1–42 fibrils, sequence (P05067 672-713): as above
Method in brief: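 Aβ1−42 was pre-aggregated at 37 °C for 2 days, and fibril formation was confirmed by 1 h of stable ThT RFU. Constituent was then added (100 μM final; 50 μM Aβ1−42) and ThT fluorescence (Ex/Em 440/484 nm) was read for 5 h at 37 °C as in the aggregation assay. AUC was calculated. Mean ± SD, n = 3; Dunnett's test.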

[7] = biological target: T1, Aβ1–42; settings: previous paper; cited from earlier work
[8] = test system: TNF mRNA in THP-1 cells; assay: RT-qPCR of TNF in Aβ1–42-stimulated THP-1 cells; type: cell-based, human; settings: 10 μM Aβ1–42, 24 h; ARA 0.1 μM, LPC 10 μM, LTN 0.1 μM, POA 10 μM, ZX 1 μM
[9] = biological target: T1, Aβ1–42; assay: PICUP oligomerization assay; type: biochemical; settings: 50 μM constituent (final), 25 μM Aβ
[10] = test system: Aβ; settings: previously shown; cited from earlier work
[11] = test system: IL 1B protein in THP-1 cell culture media; assay: ELISA of IL 1B in supernatant of Aβ1–42-stimulated THP-1 cells; type: cell-based, human; settings: 10 μM Aβ1–42, 24 h; LTN 0.1 μM
Method in brief: (§1)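 THP-1 cells were seeded at 5 × 10^5 cells/mL and differentiated to adherent macrophage-like cells (24 h). They were rested 24 h at 37 °C in RPMI-1640/10% FBS/1% P/S, then stimulated with 10 μM Aβ1−42 ± constituent for 24 h. Supernatant was assayed with human IL-1β or TNF-α sandwich ELISA kits, reading A450 and converting to pg/mL. Mean ± SE, n = 3; Tukey's test.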

[12] = test system: TNF protein in THP-1 cell culture media; assay: ELISA of TNF in supernatant of Aβ1–42-stimulated THP-1 cells; type: cell-based, human; settings: 10 μM Aβ1–42, 24 h; LTN 0.1 μM
Method in brief: as §1

[13] = monkeys, after feeding; cited from earlier work
[14] = test system: Caco-2 cells; settings: in vitro; cited from earlier work

Compound | Optimal (nontoxic) concentration determined by MTT assay [1] [µM] | Time course of RFU (curve shape) at lower concentrations [2] | IL 1B mRNA induced by Aβ1–42 [3] | Inhibition of Aβ1–42 aggregation observed by TEM [4] | AUC of absorbances in the range of 1615–1645 cm^–1 (parallel β-sheet) [5] | RFU of ThT during incubation with preformed Aβ1–42 fibrils [6] | Effect on Aβ1–42 aggregation [7] | TNF mRNA induced by Aβ1–42 [8] | Inhibition of Aβ1–42 oligomerization (PICUP) [9] | IC50 [2] [µM] | RFU at start of ThT assay ([2]; 100 μM ARA, 50 μM Aβ1–42) | Concentration dependence of activity in ThT assay [2] | Morphology of Aβ fibrils by TEM [4] | Inhibition of Aβ aggregation [10] | Protein concentration of IL 1B in the supernatant [11] | Protein concentration of TNF in the supernatant [12] | Concentration of LTN in the brains [13] | Intestinal absorption of LTN in the presence of LPC [14]
L-α-lysophosphatidylcholine [LPC] | 10 | did not improve | not suppressed | inhibited Aβ1–42 aggregation | particular decrease | remained unchanged | facilitates Aβ1–42 aggregation | not suppressed |  |  |  |  |  |  |  |  |  | 
CCCCC/C=C\C/C=C\C/C=C\C/C=C\CCCC(=O)O [ARA, arachidonic acid] | 0.1 | did not improve | not suppressed | inhibited Aβ1–42 aggregation | decrease | remained unchanged |  | not suppressed | did not inhibit oligomerization | 37.4 | approximately 25 RFU |  |  |  |  |  |  | 
CCCCCC/C=C\CCCCCCCC(=O)O [POA, palmitoleic acid] | 10 |  | not suppressed | inhibited Aβ1–42 aggregation |  | decreased |  | not suppressed | inhibited oligomerization |  |  | no concentration dependence | amorphous |  |  |  |  | 
CC1=C(/C=C/C(C)=C/C=C/C(C)=C/C=C/C=C(C)/C=C/C=C(C)/C=C/C2=C(C)C[C@@H](O)CC2(C)C)C(C)(C)C[C@H](O)C1 [ZX, zeaxanthin] | 1 |  | not suppressed | inhibited Aβ1–42 aggregation | decrease | remained unchanged |  | not suppressed | inhibited oligomerization |  |  |  |  | inhibit Aβ aggregation |  |  |  | 
CC1=C[C@H](O)CC(C)(C)[C@H]1/C=C/C(C)=C/C=C/C(C)=C/C=C/C=C(C)/C=C/C=C(C)/C=C/C1=C(C)C[C@@H](O)CC1(C)C [LTN, lutein] | 0.1 | sigmoidal curve | suppressed | inhibited the Aβ1–42 aggregation the most | particular decrease | remained unchanged |  | suppressed | did not inhibit oligomerization | 74 |  | concentration-dependent |  | inhibit Aβ aggregation | suppressed | no difference was observed | increases | increases
